Assay results: ChEMBL document CHEMBL3877295, “Discovery of novel 3-hydroxypicolinamides as selective inhibitors of HIV-1 integrase-LEDGF/p75 interaction” (Eur J Med Chem, 2017)

Tests used:
[1] = Inhibition of HIV1 recombinant GST/His-tagged integrase strand transfer activity expressed in Escherichia coli BL21(DE3) using 5'-end 32P labeled linear 21-mer substrate preincubated for 30 mins followed by substrate addition measured after 1 hr by PAGE analysis; set-up: species or system Human immunodeficiency virus 1
In short: (§1)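 Recombinant wild-type integrase (200 nM final) preincubated with inhibitor in 50 mM NaCl, 1 mM HEPES pH 7.5, 10% glycerol, 7.5 mM MnCl2, 0.1 mg/mL BSA. Substrate: 21-mer top strand 5'-labelled with [γ-32P]ATP by T4 polynucleotide kinase, kinase heat-killed at 95 °C for 15 min, annealed to 1.5-fold molar excess bottom strand, and spin-column cleaned.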

[2] = Inhibition of HIV1 His6-tagged integrase/FLAG-tagged LEDGF/p75 protein-protein interaction expressed in Escherichia coli BL21(DE3) preincubated with integrase for 30 mins followed by LEDGF/p75 addition measured after 60 mins by AlphaScreen assay
In short: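 His6-integrase (300 nM final) preincubated with compound […] for 30 min at 4 °C. FLAG-LEDGF/p75 (300 nM final) added for 60 min at 4 °C. Ni-chelate donor and anti-FLAG acceptor beads (20 µg/mL each) added for 1 h at 30 °C, then acceptor emission read.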

[3] = Therapeutic Index, ratio of CC50 for human MT4 cells to EC50 for HIV1 3B infected in human MT4 cells; assay type: cell-based; settings: read-out: Ratio CC50/EC50
[4] = test system: Human immunodeficiency virus 1; assay: Antiviral activity against HIV1 3B infected in human MT4 cells assessed as reduction in virus-induced cytopathic effect by MTT assay; assay type: functional, cell-based; settings: Human immunodeficiency virus 1, 3B
[5] = Cytotoxicity against human MT4 cells assessed as reduction in cell viability after 72 hrs by MTT assay; assay type: toxicity, cell-based
[6] = Inhibition of HIV1 recombinant GST/His-tagged integrase 3'-processing activity expressed in Escherichia coli BL21(DE3) assessed as reduction in 19-mer product using 5'-end 32P labeled linear 21-mer substrate preincubated for 30 mins followed by substrate addition measured after 1 hr by PAGE analysis; set-up: species or system Human immunodeficiency virus 1; in short: as §1
[7] = Cytotoxicity against human C8166 cells assessed as reduction in cell viability after 72 hrs by MTT assay; assay type: toxicity, cell-based
[8] = test system: Human immunodeficiency virus 1; assay: Antiviral activity against HIV1 3B infected in human C8166 cells assessed as reduction in virus-induced cytopathic effect by MTT assay; assay type: functional, cell-based; settings: Human immunodeficiency virus 1, 3B
[9] = Therapeutic Index, ratio of CC50 for human C8166 cells to EC50 for HIV1 3B infected in human C8166 cells; assay type: cell-based; settings: read-out: Ratio CC50/EC50
[10] = Inhibition of HIV1 GST-tagged integrase and His6-tagged integrase mutant dimerization expressed in Escherichia coli BL21(DE3) after overnight incubation by AlphaScreen assay; set-up: species or system Human immunodeficiency virus 1

Compound | IC50 [1] [µM] | IC50 [2] [µM] | selectivity ratio [3] | EC50 [4] [µM] | CC50 at 72 h [5] [µM] | IC50 [6] [µM] | CC50 at 72 h [7] [µM] | EC50 [8] [µM] | selectivity ratio [9] | IC50 [10] [µM]
Nc1cccc(C(=O)NCc2ccco2)c1O | > 100 | 51 | – | – | – | – | – | – | – | –
O=c1oc2cccnc2c(=O)n1Cc1ccc(F)cc1 | > 20 | > 20 | 4.3 | 73.5 | 311 | > 20 | – | – | – | –
O=C(Nc1ccc(F)cc1)c1ncccc1O | > 20 | 8 | – | – | – | > 20 | > 860 | 19.4 | > 45 | –
O=C(NCc1ccco1)c1cccnc1O | – | > 100 | – | – | – | – | – | – | – | –
O=C(NCc1cccs1)c1ncccc1O | > 20 | 7.5 | – | – | – | > 20 | 218 | 75.6 | 2.9 | 8
COc1cccnc1C(=O)NCc1ccc(F)cc1 | > 20 | > 20 | – | – | – | > 20 | – | – | – | –
COc1cc(CNC(=O)c2ncccc2O)cc(OC)c1OC | > 20 | 2.5 | – | – | – | > 20 | > 500 | 58.7 | > 9 | 9.8
O=C(NCc1ccc(F)cc1)c1ccccn1 | > 20 | > 20 | – | – | – | > 20 | – | – | – | –
CC(C)CN(Cc1ccc(F)cc1)C(=O)c1ncccc1O | > 20 | > 20 | < 1 | 270 | 247 | > 20 | – | – | – | –
O=C(NCc1ccc2[nH]ccc2c1)c1ncccc1O | > 20 | 4.6 | – | – | – | > 20 | 138 | 70 | 2 | 8
O=C(NCc1ccc(F)cc1)c1cccc(O)n1 | > 20 | > 20 | – | – | – | > 20 | – | – | – | –
C=C(C)CN(Cc1ccc(F)cc1)C(=O)c1ncccc1O | > 20 | > 20 | < 1 | 279 | 272 | > 20 | – | – | – | –
O=C(NCc1ccc(F)cc1)c1cc(O)ccn1 | > 20 | > 20 | – | – | – | > 20 | – | – | – | –
CCCCNC(=O)c1ncccc1O | > 20 | > 20 | – | – | – | > 20 | > 1000 | > 500 | – | –
O=c1oc2cccnc2c(=O)n1Cc1cccs1 | > 20 | > 20 | 5.2 | 69.9 | 363 | > 20 | – | – | – | –
O=C(NCc1ccc(F)c(Cl)c1)c1ncccc1O | > 20 | 4.2 | – | – | – | > 20 | 310 | 19.2 | 16 | –
O=C(NCc1ccc(F)cc1)c1ncccc1F | > 20 | > 20 | – | – | – | > 20 | – | – | – | –
O=C(NCc1ccc(F)cc1)c1ncccc1O | > 20 | 8.6 | – | – | – | > 20 | 114 | 77.6 | 1.5 | 6.1
CC(C)CCN(Cc1ccc(F)cc1)C(=O)c1ncccc1O | > 20 | > 20 | 3.9 | 68.6 | 268 | > 20 | – | – | – | –
O=C(NCC1CCCCC1)c1ncccc1O | > 20 | 19 | – | – | – | > 20 | 137 | 66.2 | 2.1 | –
O=C(NCc1ccco1)c1ncccc1O | > 20 | 2.4 | – | – | – | > 20 | 575 | 269 | 2.1 | 10
O=C(NCc1ccc([N+](=O)[O-])cc1)c1ncccc1O | > 20 | 4 | – | – | – | > 20 | 127 | 26.4 | 4.8 | –
CCCCN(Cc1ccc(F)cc1)C(=O)c1ncccc1O | > 20 | 12 | – | > 330 | > 660 | > 20 | – | – | – | 14
Nc1ccc(CNC(=O)c2ncccc2O)cc1 | > 20 | 1.7 | – | – | – | > 20 | > 596 | 260 | > 2.3 | 4
O=C(NCc1ccc(C(F)(F)F)cc1)c1ncccc1O | > 20 | > 20 | – | – | – | > 20 | 31.4 | 43.2 | < 1 | –
O=C(NCc1cccc2ccccc12)c1ncccc1O | > 20 | > 20 | – | – | – | > 20 | 88.8 | 58.2 | 1.5 | –
O=C(NCc1ccc(F)cc1)c1ccc(O)cn1 | > 20 | > 20 | – | – | – | > 20 | – | – | – | –
O=C(NCc1ccc(F)cc1)c1nc(N2CCCCS2(=O)=O)c2cccnc2c1O | 0.0008 | – | – | – | – | 0.0054 | 123 | 0.00233 | 52800 | –
